According to ChEMBL document CHEMBL3407388, “Synthesis, anticancer activity and molecular docking studies on a series of heterocyclic trans-cyanocombretastatin analogues as antitubulin agents” (2015):

Key:
Assay type in all cases: functional
[1] = tested on: RXF 393; experiment: Cytotoxicity against human RXF393 cells assessed as growth inhibition after 48 hrs by SRB assay; details: RXF 393, 48 h
How it was run: (§1)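 NCI 60-cell panel; compounds passing a single-dose screen (10−5 M, 48 h) were tested at five 10-fold dilutions (10−4 to 10−8 M) with 48 h drug exposure. GI50 is the molar concentration giving 50% reduction in net cell growth relative to cell numbers on day 0.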

[2] = tested on: SF-268; experiment: Cytotoxicity against human SF268 cells assessed as growth inhibition after 48 hrs by SRB assay; details: SF-268, 48 h; how it was run: as §1
[3] = tested on: M14; experiment: Cytotoxicity against human M14 cells assessed as growth inhibition after 48 hrs by SRB assay; details: M14, 48 h; how it was run: as §1
[4] = tested on: SW-620; experiment: Cytotoxicity against human SW620 cells assessed as growth inhibition after 48 hrs by SRB assay; details: SW-620, 48 h
[5] = tested on: NCI-H460; experiment: Cytotoxicity against human NCI-H460 cells assessed as growth inhibition after 48 hrs by SRB assay; details: NCI-H460, 48 h; how it was run: as §1
[6] = tested on: BT-549; experiment: Cytotoxicity against human BT549 cells assessed as growth inhibition after 48 hrs by SRB assay; details: BT-549, 48 h; how it was run: as §1
[7] = Cytotoxicity against human OVCAR4 cells assessed as growth inhibition after 48 hrs by SRB assay; details: OVCAR-4, 48 h; how it was run: as §1
[8] = tested on: NCI-H23; experiment: Cytotoxicity against human NCI-H23 cells assessed as growth inhibition after 48 hrs by SRB assay; details: NCI-H23, 48 h; how it was run: as §1
[9] = tested on: SK-MEL-5; experiment: Cytotoxicity against human SK-MEL-5 cells assessed as growth inhibition after 48 hrs by SRB assay; details: SK-MEL-5, 48 h; how it was run: as §1
[10] = tested on: LOX IMVI; experiment: Cytotoxicity against human LOXIMVI cells assessed as growth inhibition after 48 hrs by SRB assay; how it was run: as §1
[11] = Cytotoxicity against human NCI-ADR-RES cells assessed as growth inhibition after 48 hrs by SRB assay; how it was run: as §1
[12] = tested on: K562; experiment: Cytotoxicity against human K562 cells assessed as growth inhibition after 48 hrs by SRB assay; details: K562, 48 h; how it was run: as §1
[13] = tested on: HT-29; experiment: Cytotoxicity against human HT-29 cells assessed as growth inhibition after 48 hrs by SRB assay; details: HT-29, 48 h; how it was run: as §1
[14] = Cytotoxicity against human HCT116 cells assessed as growth inhibition after 48 hrs by SRB assay; details: HCT-116, 48 h; how it was run: as §1
[15] = Cytotoxicity against human PC3 cells assessed as growth inhibition after 48 hrs by SRB assay; details: PC-3, 48 h; how it was run: as §1
[16] = tested on: RPMI-8226; experiment: Cytotoxicity against human RPMI8226 cells assessed as growth inhibition after 48 hrs by SRB assay; details: RPMI-8226, 48 h; how it was run: as §1
[17] = tested on: KM12; experiment: Cytotoxicity against human KM12 cells assessed as growth inhibition after 48 hrs by SRB assay; details: KM12, 48 h; how it was run: as §1
[18] = tested on: MCF7; experiment: Cytotoxicity against human MCF7 cells assessed as growth inhibition after 48 hrs by SRB assay; details: MCF7, 48 h; how it was run: as §1
[19] = Cytotoxicity against human HCT15 cells assessed as growth inhibition after 48 hrs by SRB assay; details: HCT-15, 48 h; how it was run: as §1
[20] = Cytotoxicity against human OVCAR3 cells assessed as growth inhibition after 48 hrs by SRB assay; details: OVCAR-3, 48 h; how it was run: as §1
[21] = tested on: HCC 2998; experiment: Cytotoxicity against human HCC2998 cells assessed as growth inhibition after 48 hrs by SRB assay; details: HCC 2998, 48 h; how it was run: as §1
[22] = tested on: TK-10; experiment: Cytotoxicity against human TK10 cells assessed as growth inhibition after 48 hrs by SRB assay; details: TK-10, 48 h
[23] = tested on: COLO 205; experiment: Cytotoxicity against human COLO205 cells assessed as growth inhibition after 48 hrs by SRB assay; details: COLO 205, 48 h; how it was run: as §1
[24] = tested on: SK-OV-3; experiment: Cytotoxicity against human SKOV3 cells assessed as growth inhibition after 48 hrs by SRB assay; details: SK-OV-3, 48 h; how it was run: as §1
[25] = tested on: SNB-19; experiment: Cytotoxicity against human SNB19 cells assessed as growth inhibition after 48 hrs by SRB assay; details: SNB-19, 48 h; how it was run: as §1
[26] = tested on: U-251; experiment: Cytotoxicity against human U251 cells assessed as growth inhibition after 48 hrs by SRB assay; details: U-251, 48 h
[27] = tested on: SN12C; experiment: Cytotoxicity against human SN12C cells assessed as growth inhibition after 48 hrs by SRB assay; how it was run: as §1
[28] = tested on: DU-145; experiment: Cytotoxicity against human DU145 cells assessed as growth inhibition after 48 hrs by SRB assay; details: DU-145, 48 h; how it was run: as §1
[29] = tested on: MOLT-4; experiment: Cytotoxicity against human MOLT4 cells assessed as growth inhibition after 48 hrs by SRB assay; details: MOLT-4, 48 h; how it was run: as §1
[30] = tested on: MDA-MB-435; experiment: Cytotoxicity against human MDA-MB-435 cells assessed as growth inhibition after 48 hrs by SRB assay; details: MDA-MB-435, 48 h; how it was run: as §1
[31] = tested on: A498; experiment: Cytotoxicity against human A498 cells assessed as growth inhibition after 48 hrs by SRB assay; details: A498, 48 h; how it was run: as §1
[32] = tested on: NCI-H226; experiment: Cytotoxicity against human NCI-H226 cells assessed as growth inhibition after 48 hrs by SRB assay; details: NCI-H226, 48 h; how it was run: as §1
[33] = tested on: 786-0; experiment: Cytotoxicity against human 786-0 cells assessed as growth inhibition after 48 hrs by SRB assay; details: 786-0, 48 h; how it was run: as §1
[34] = tested on: IGROV-1; experiment: Cytotoxicity against human IGROV1 cells assessed as growth inhibition after 48 hrs by SRB assay; details: IGROV-1, 48 h; how it was run: as §1
[35] = tested on: HL-60(TB); experiment: Cytotoxicity against human HL-60(TB) cells assessed as growth inhibition after 48 hrs by SRB assay; details: HL-60, 48 h
How it was run: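 NCI 60-cell panel, leukemia subpanel. Five-dose screen at 10-fold dilutions from 10−4 to 10−8 M with 48 h drug exposure. GI50 is the molar concentration giving 50% reduction in net cell growth compared with cell numbers on day 0.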

[36] = tested on: SF-539; experiment: Cytotoxicity against human SF539 cells assessed as growth inhibition after 48 hrs by SRB assay; details: SF-539, 48 h; how it was run: as §1
[37] = tested on: MDA-MB-231; experiment: Cytotoxicity against human MDA-MB-231 cells assessed as growth inhibition after 48 hrs by SRB assay; details: MDA-MB-231, 48 h; how it was run: as §1
[38] = tested on: CAKI-1; experiment: Cytotoxicity against human Caki1 cells assessed as growth inhibition after 48 hrs by SRB assay; details: CAKI-1, 48 h; how it was run: as §1
[39] = tested on: SF-295; experiment: Cytotoxicity against human SF295 cells assessed as growth inhibition after 48 hrs by SRB assay; details: SF-295, 48 h; how it was run: as §1
[40] = tested on: SNB-75; experiment: Cytotoxicity against human SNB75 cells assessed as growth inhibition after 48 hrs by SRB assay; details: SNB-75, 48 h
[41] = Cytotoxicity against human Hs578T cells assessed as growth inhibition after 48 hrs by SRB assay; details: Hs-578T; how it was run: as §1
[42] = Cytotoxicity against human UACC62 cells assessed as growth inhibition after 48 hrs by SRB assay; details: UACC-62, 48 h
[43] = Cytotoxicity against human OVCAR8 cells assessed as growth inhibition after 48 hrs by SRB assay; details: OVCAR-8, 48 h; how it was run: as §1

Measured: GI50

COc1cc(/C(C#N)=C/c2cc3ccccc3o2)cc(OC)c1OC
0.247 µM: [2]
0.047 µM: [29]
0.039 µM: [7]
0.028 µM: [37]
0.019 µM: [16]
73.6 µM: [22]
0.022 µM: [34]
0.029 µM: [6]
0.023 µM: [18]
0.01 µM: [21]
< 0.01 µM: all other assays above
